Results as given in ChEMBL document CHEMBL1158680, “Chemical constituents and biological activities of the fruit of Zanthoxylum integrifoliolum” (1999).
Active and inactive are the calls of the source. The rule behind the calls is not given here.

Tests used:
Aorta [1] = test: Vasorelaxation activity in rat aorta assessed as inhibition of norepinephrine-induced phasic contraction at 50 ug/ml preincubated for 15 mins relative to control; type: functional; parameters: scale not given: the % may be the effect or the level left
How it was run: (§1)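 Rat aorta was preincubated with test sample or 0.1% DMSO vehicle at 37 °C for 15 min. Contraction was then evoked with high K+ (80 mM) or norepinephrine (3 μM). Response is expressed as percent of control contraction, mean ± SEM, n = 3.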

Aorta [2] = test: Vasorelaxation activity in rat aorta assessed as inhibition of K+-induced contraction at 5 ug/ml preincubated for 15 mins relative to control; type: functional; parameters: scale not given: the % may be the effect or the level left; how it was run: as §1
[3] = Antiplatelet activity against rabbit platelets assessed as inhibition of thrombin-induced platelet aggregation at 100 ug/ml preincubated for 3 mins by turbidimetric method; type: functional, Oryctolagus cuniculus; parameters: scale not given: the % may be the effect or the level left
How it was run: (§2)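 Washed rabbit platelets were preincubated with test sample or 0.5% DMSO vehicle for 3 min at 37 °C. Inducers were thrombin 0.1 U/mL, arachidonic acid 100 μM, collagen 10 μg/mL or PAF 2 nM. Turbidimetric read-out took platelet suspension absorbance as 0% and platelet-free Tyrode's as 100% aggregation, measured at 6 min. Results are mean ± SEM with n per entry.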

Aorta [4] = test: Vasorelaxation activity in rat aorta assessed as inhibition of K+-induced contraction at 15 ug/ml preincubated for 15 mins relative to control; type: functional; parameters: scale not given: the % may be the effect or the level left; how it was run: as §1
Aorta [5] = test: Vasorelaxation activity in rat aorta assessed as inhibition of norepinephrine-induced phasic contraction at 15 ug/ml preincubated for 15 mins relative to control; type: functional; parameters: scale not given: the % may be the effect or the level left; how it was run: as §1
Aorta [6] = test: Vasorelaxation activity in rat aorta assessed as inhibition of norepinephrine-induced tonic contraction at 15 ug/ml preincubated for 15 mins relative to control; type: functional; parameters: scale not given: the % may be the effect or the level left; how it was run: as §1
Aorta [7] = test: Vasorelaxation activity in rat aorta assessed as inhibition of K+-induced contraction at 50 ug/ml preincubated for 15 mins relative to control; type: functional; parameters: scale not given: the % may be the effect or the level left; how it was run: as §1
[8] = Antiplatelet activity against rabbit platelets assessed as inhibition of arachidonic acid-induced platelet aggregation at 100 ug/ml preincubated for 3 mins by turbidimetric method; type: functional, Oryctolagus cuniculus; parameters: scale not given: the % may be the effect or the level left; how it was run: as §2
[9] = (§3) Antiplatelet activity against rabbit platelets assessed as inhibition of collagen-induced platelet aggregation at 100 ug/ml preincubated for 3 mins by turbidimetric method; type: functional, Oryctolagus cuniculus; parameters: scale not given: the % may be the effect or the level left; how it was run: as §2
[10] = Antiplatelet activity against rabbit platelets assessed as inhibition of PAF-induced platelet aggregation at 100 ug/ml preincubated for 3 mins by turbidimetric method; type: functional, Oryctolagus cuniculus; parameters: scale not given: the % may be the effect or the level left; how it was run: as §2
Aorta [11] = test: Vasorelaxation activity in rat aorta assessed as inhibition of norepinephrine-induced tonic contraction at 50 ug/ml preincubated for 15 mins relative to control; type: functional; parameters: scale not given: the % may be the effect or the level left; how it was run: as §1
Aorta [12] = test: Vasorelaxation activity in rat aorta assessed as inhibition of K+-induced contraction at 30 ug/ml preincubated for 15 mins relative to control; type: functional; parameters: scale not given: the % may be the effect or the level left; how it was run: as §1
[13] = Antiplatelet activity against rabbit platelets assessed as inhibition of arachidonic acid-induced platelet aggregation at 10 ug/ml preincubated for 3 mins by turbidimetric method; type: functional, Oryctolagus cuniculus; parameters: scale not given: the % may be the effect or the level left; how it was run: as §2
[14] = Antiplatelet activity against rabbit platelets assessed as inhibition of arachidonic acid-induced platelet aggregation at 20 ug/ml preincubated for 3 mins by turbidimetric method; type: functional, Oryctolagus cuniculus; parameters: scale not given: the % may be the effect or the level left; how it was run: as §2
Aorta [15] = test: Vasorelaxation activity in rat aorta assessed as inhibition of norepinephrine-induced phasic contraction at 100 ug/ml preincubated for 15 mins relative to control; type: functional; parameters: scale not given: the % may be the effect or the level left; how it was run: as §1
Aorta [16] = test: Vasorelaxation activity in rat aorta assessed as inhibition of norepinephrine-induced tonic contraction at 30 ug/ml preincubated for 15 mins relative to control; type: functional; parameters: scale not given: the % may be the effect or the level left; how it was run: as §1
Aorta [17] = test: Vasorelaxation activity in rat aorta assessed as inhibition of norepinephrine-induced tonic contraction at 100 ug/ml preincubated for 15 mins relative to control; type: functional; parameters: scale not given: the % may be the effect or the level left; how it was run: as §1
Aorta [18] = test: Vasorelaxation activity in rat aorta assessed as inhibition of K+-induced contraction at 100 ug/ml preincubated for 15 mins relative to control; type: functional; parameters: scale not given: the % may be the effect or the level left; how it was run: as §1
Aorta [19] = test: Vasorelaxation activity in rat aorta assessed as inhibition of norepinephrine-induced phasic contraction at 30 ug/ml preincubated for 15 mins relative to control; type: functional; parameters: scale not given: the % may be the effect or the level left; how it was run: as §1
[20] = Antiplatelet activity against rabbit platelets assessed as inhibition of PAF-induced platelet aggregation at 20 ug/ml preincubated for 3 mins by turbidimetric method; type: functional, Oryctolagus cuniculus; parameters: scale not given: the % may be the effect or the level left; how it was run: as §2
[21] = Antiplatelet activity against rabbit platelets assessed as inhibition of PAF-induced platelet aggregation at 50 ug/ml preincubated for 3 mins by turbidimetric method; type: functional, Oryctolagus cuniculus; parameters: scale not given: the % may be the effect or the level left; how it was run: as §2
[22] = Antiplatelet activity against rabbit platelets assessed as inhibition of arachidonic acid-induced platelet aggregation at 5 ug/ml preincubated for 3 mins by turbidimetric method; type: functional, Oryctolagus cuniculus; parameters: scale not given: the % may be the effect or the level left
How it was run: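 Washed rabbit platelet suspension preincubated with DMSO (0.5%, control) or sample at 37 °C for 3 min. Arachidonic acid (100 μM) then added. Turbidimetric read-out with platelet suspension as 0% and platelet-free Tyrode's solution as 100% aggregation. Percent aggregation read at 6 min. Means ± S.E.M. (n).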

[23] = Antiplatelet activity against rabbit platelets assessed as inhibition of PAF-induced platelet aggregation at 10 ug/ml preincubated for 3 mins by turbidimetric method; type: functional, Oryctolagus cuniculus; parameters: scale not given: the % may be the effect or the level left; how it was run: as §2
Platelet [24] = test: (§4) Antiplatelet activity against rabbit platelets assessed as inhibition of collagen-induced platelet aggregation at 50 ug/ml preincubated for 3 mins by turbidimetric method; type: functional; conditions: Oryctolagus cuniculus; how it was run: as §2
Platelet [25] = test: as §3; type: functional; conditions: Oryctolagus cuniculus; how it was run: as §2
[26] = Antiplatelet activity against rabbit platelets assessed as inhibition of arachidonic acid-induced platelet aggregation at 50 ug/ml preincubated for 3 mins by turbidimetric method; type: functional, Oryctolagus cuniculus; parameters: scale not given: the % may be the effect or the level left; how it was run: as §2
Aorta [27] = test: Vasorelaxation activity in rat aorta assessed as inhibition of norepinephrine-induced tonic contraction at 12.5 ug/ml preincubated for 15 mins relative to control; type: functional; parameters: scale not given: the % may be the effect or the level left; how it was run: as §1
[28] = Antiplatelet activity against rabbit platelets assessed as inhibition of PAF-induced platelet aggregation at 25 ug/ml preincubated for 3 mins by turbidimetric method; type: functional, Oryctolagus cuniculus; parameters: scale not given: the % may be the effect or the level left; how it was run: as §2
Aorta [29] = test: Vasorelaxation activity in rat aorta assessed as inhibition of norepinephrine-induced phasic contraction at 12.5 ug/ml preincubated for 15 mins relative to control; type: functional; parameters: scale not given: the % may be the effect or the level left; how it was run: as §1
[30] = Antiplatelet activity against rabbit platelets assessed as inhibition of collagen-induced platelet aggregation at 25 ug/ml preincubated for 3 mins by turbidimetric method; type: functional, Oryctolagus cuniculus; parameters: scale not given: the % may be the effect or the level left; how it was run: as §2
Aorta [31] = test: Vasorelaxation activity in rat aorta assessed as inhibition of K+-induced contraction at 12.5 ug/ml preincubated for 15 mins relative to control; type: functional; parameters: scale not given: the % may be the effect or the level left; how it was run: as §1
Aorta [32] = test: Vasorelaxation activity in rat aorta assessed as inhibition of K+-induced contraction at 3.8 ug/ml preincubated for 15 mins relative to control; type: functional; parameters: scale not given: the % may be the effect or the level left; how it was run: as §1
[33] = Antiplatelet activity against rabbit platelets assessed as inhibition of arachidonic acid-induced platelet aggregation at 25 ug/ml preincubated for 3 mins by turbidimetric method; type: functional, Oryctolagus cuniculus; parameters: scale not given: the % may be the effect or the level left; how it was run: as §2
[34] = Antiplatelet activity against rabbit platelets assessed as inhibition of thrombin-induced platelet aggregation at 25 ug/ml preincubated for 3 mins by turbidimetric method; type: functional, Oryctolagus cuniculus; parameters: scale not given: the % may be the effect or the level left; how it was run: as §2
[35] = as §4; type: functional, Oryctolagus cuniculus; parameters: scale not given: the % may be the effect or the level left; how it was run: as §2
[36] = Antiplatelet activity against rabbit platelets assessed as inhibition of thrombin-induced platelet aggregation at 50 ug/ml preincubated for 3 mins by turbidimetric method; type: functional, Oryctolagus cuniculus; parameters: scale not given: the % may be the effect or the level left; how it was run: as §2

SMILES: COc1ccc2c(c1OC)CN1CCc3cc4c(cc3[C@@H]1C2)OCO4 [CANADINE]
- Activity (Aorta [1]): 11.2%
- Activity (Aorta [2]): 82.8%
- Activity [3]: 91.2%
- Activity (Aorta [4]): 49.8%
- Activity (Aorta [5]): 79.1%
- Activity (Aorta [6]): 70%
- Activity (Aorta [7]): 13.6%
- Activity [8]: 45.8%
- Activity [9]: 76.4%
- Activity [10]: 54.7%
- Activity (Aorta [11]): 25.6%

SMILES: COc1ccc(-c2oc3c(OC)c(O)cc(O)c3c(=O)c2O)cc1 [PRUDOMESTIN]
- Activity (Aorta [12]): 83.4%
- Activity [3]: 87.5%
- Activity [13]: 64.5%
- Activity [14]: 0%
- Activity (Aorta [15]): 20%
- Activity (Aorta [16]): 97.8%
- Activity (Aorta [17]): 46.7%
- Activity (Aorta [18]): 36.7%
- Activity [8]: 0%
- Activity [9]: 58.1%
- Activity [10]: 73.3%
- Activity (Aorta [19]): 100.6%

SMILES: COc1ccc(-c2oc3c(OC)c(OC)cc(OC(C)=O)c3c(=O)c2OC(C)=O)cc1
- Activity (Aorta [1]): 74.6%
- Activity (Aorta [2]): 84.8%
- Activity [20]: 71.2%
- Activity [21]: 46.7%
- Activity [22]: 51.1%
- Activity [3]: 88.5%
- Activity [13]: 29%
- Activity [14]: 0%
- Activity (Aorta [4]): 57.1%
- Activity (Aorta [5]): 94.6%
- Activity (Aorta [6]): 86.3%
- Activity (Aorta [7]): 25.3%
- Activity [23]: 78%
- Activity [8]: 0%
- Activity [9]: 5.1%
- Activity [10]: 0%
- Activity (Aorta [11]): 58.7%

SMILES: CCCCCCCCCCCC(C)=O [2-TRIDECANONE]
- Activity (Platelet [24]): inactive
- Activity [14]: 63.5%
- Activity (Platelet [25]): inactive

SMILES: O=c1ccc2nccc3c4ccccc4n1c23 [CANTHIN-6-ONE]
- Activity [26]: 57.3%
- Activity [3]: 85.3%
- Activity [8]: 4.2%
- Activity [9]: 7.9%
- Activity [10]: 36.4%

SMILES: COc1ccc(-c2oc3c(OC)c(OC)cc(O)c3c(=O)c2O)cc1 [TAMBULIN]
- Activity [3]: 81.1%
- Activity (Aorta [15]): 100.2%
- Activity (Aorta [17]): 98.6%
- Activity (Aorta [18]): 104.7%
- Activity [8]: 73.3%
- Activity [9]: 64.9%
- Activity [10]: 78.6%

SMILES: COc1cccc2c1c1ccnc3ccc(=O)n2c31
- Activity (Aorta [27]): 78.9%
- Activity [28]: 84.8%
- Activity (Aorta [29]): 88.4%
- Activity [30]: 76.3%
- Activity (Aorta [31]): 57.9%
- Activity (Aorta [32]): 74.5%
- Activity [33]: 80.4%
- Activity [34]: 90.3%

SMILES: CCCCCCCCC/C=C/C=C/C(=O)NCC(C)(C)O [TETRAHYDROBUNGEANOOL]
- Activity [26]: 58.3%
- Activity [21]: 82.7%
- Activity [3]: 74%
- Activity [8]: 0%
- Activity [9]: 0%
- Activity [10]: 6.7%

SMILES: CC(=O)Oc1ccccc1C(=O)O [ASPIRIN]
- Activity [26]: 0%
- Activity [35]: 87.1%
- Activity [21]: 90.1%
- Activity [36]: 92.1%
- Activity [13]: 90.2%
- Activity [14]: 42.7%
